Data: ChEMBL document CHEMBL4130408, “Photoactivation provides a mechanistic explanation for pan-assay interference behaviour of 2-aminopyrroles in lipoxygenase inhibition” (Eur J Med Chem, 2017)
Active and inactive are the calls of the source. No cut-off for these calls is given here.

Experiments:
[1] = biological target: T1, Polyunsaturated fatty acid lipoxygenase ALOX15 (Homo sapiens, UniProt P16050); test: Inhibition of recombinant human 15-LOX-1 expressed in Escherichia coli BL21(DE3) using linoleic acid as substrate preincubated for 10 mins followed by substrate addition
T1 sequence (P16050 whole entry): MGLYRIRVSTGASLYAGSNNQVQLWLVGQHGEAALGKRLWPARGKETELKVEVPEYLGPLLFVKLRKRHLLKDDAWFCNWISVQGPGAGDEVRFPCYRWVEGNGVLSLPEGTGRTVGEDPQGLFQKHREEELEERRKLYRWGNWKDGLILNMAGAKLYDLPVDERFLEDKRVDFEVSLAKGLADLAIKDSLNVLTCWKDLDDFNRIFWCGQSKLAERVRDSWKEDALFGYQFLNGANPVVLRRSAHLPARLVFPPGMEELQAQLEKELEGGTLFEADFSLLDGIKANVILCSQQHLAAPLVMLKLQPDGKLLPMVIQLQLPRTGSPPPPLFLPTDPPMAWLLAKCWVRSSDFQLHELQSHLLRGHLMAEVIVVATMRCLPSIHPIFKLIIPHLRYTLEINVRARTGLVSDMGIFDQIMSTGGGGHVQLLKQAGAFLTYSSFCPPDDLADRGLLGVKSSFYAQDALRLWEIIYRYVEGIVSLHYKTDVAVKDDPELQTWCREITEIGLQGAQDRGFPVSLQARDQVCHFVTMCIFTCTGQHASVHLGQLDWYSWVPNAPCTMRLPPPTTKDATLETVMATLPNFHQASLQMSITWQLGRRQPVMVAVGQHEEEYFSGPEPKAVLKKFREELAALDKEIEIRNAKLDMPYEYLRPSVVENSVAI

HCC-1.2 [2] = test: Cytotoxicity against human HCC1.2 cells assessed as growth inhibition after 48 hrs by neutral red assay; type: functional; conditions: for CC50: HCC-1.2, 48 h, read-out: LD50 (the source's name)
How it was run: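 HCC-1.2 hepatocarcinoma cells grown in RPMI1640 with 10% heat-inactivated FCS at 37 °C, 5% CO2. 2 × 10^5 cells/well seeded and grown 48 h. Viable cells quantified by neutral red (50 μg/mL) uptake from serum-free medium over 2 h. Dye dissolved in 1% acetic acid/70% ethanol, read as absorbance 560 minus 620 nm. Triplicate wells; three to five independent experiments; LD50 reported.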

[3] = biological target: T2, Polyunsaturated fatty acid lipoxygenase ALOX15 (Homo sapiens) (UniProt P16050); test: Inhibition of recombinant human 15-LOX-1 expressed in Escherichia coli BL21(DE3) assessed as residual activity at 50 uM using linoleic acid as substrate preincubated for 10 mins followed by substrate addition
T2 sequence (whole entry): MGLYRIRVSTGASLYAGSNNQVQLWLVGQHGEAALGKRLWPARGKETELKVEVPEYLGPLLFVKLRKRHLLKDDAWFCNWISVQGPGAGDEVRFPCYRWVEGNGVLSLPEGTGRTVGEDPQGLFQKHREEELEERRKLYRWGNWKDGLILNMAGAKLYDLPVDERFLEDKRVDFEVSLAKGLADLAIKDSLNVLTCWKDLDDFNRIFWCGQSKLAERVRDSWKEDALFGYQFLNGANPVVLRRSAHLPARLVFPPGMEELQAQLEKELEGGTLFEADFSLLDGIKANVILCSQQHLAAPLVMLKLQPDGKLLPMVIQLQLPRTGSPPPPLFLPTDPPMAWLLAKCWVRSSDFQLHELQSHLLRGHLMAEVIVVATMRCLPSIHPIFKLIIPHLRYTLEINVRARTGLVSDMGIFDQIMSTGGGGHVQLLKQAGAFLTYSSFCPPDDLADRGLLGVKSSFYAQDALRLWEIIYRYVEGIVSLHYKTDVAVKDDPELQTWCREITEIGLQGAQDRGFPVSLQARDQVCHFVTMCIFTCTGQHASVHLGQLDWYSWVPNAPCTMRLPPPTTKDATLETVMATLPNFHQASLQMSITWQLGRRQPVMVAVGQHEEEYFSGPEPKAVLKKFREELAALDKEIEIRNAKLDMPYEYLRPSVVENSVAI
How it was run: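 h-15-LOX-1 (1:100 enzyme stock, 1:400 final) preincubated 10 min at room temperature with inhibitor in 25 mM HEPES pH 7.4, then linoleic acid added to 25 µM final (inhibitor 50 µM final). 13(S)-HpODE formation read as A234 over time, rate taken from linear part within first 16 min; no-inhibitor = 100%, no-enzyme = 0%. Triplicate.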

HCC-1.2 [4] = test: Photocytotoxicity against human HCC1.2 cells assessed as decrease in cell viability preincubated with day light for 10 mins measured after 48 hrs by neutral red assay; type: functional, cell-based
HCC-1.2 [5] = test: Photocytotoxicity against human HCC1.2 cells assessed as decrease in cell viability preincubated with UV light at 365 nm for 10 mins measured after 48 hrs by neutral red assay; type: functional, cell-based
HCC-1.2 [6] = test: Photocytotoxicity against human HCC1.2 cells assessed as decrease in cell viability at 0.4 to 10 uM preincubated with day light for 10 mins measured after 48 hrs by neutral red assay; type: functional, cell-based
[7] = biological target: T2, Polyunsaturated fatty acid lipoxygenase ALOX15 (Homo sapiens); test: Uncompetitive inhibition of recombinant human 15-LOX-1 expressed in Escherichia coli BL21(DE3) assessed as enzyme apparent Vmax at 6 uM using linoleic acid as substrate preincubated for 10 mins followed by substrate addition by Lineweaver-Burk plot analysis (reference value: 106.10 +/- 40.95 abs/hr)
[8] = biological target: T2, Polyunsaturated fatty acid lipoxygenase ALOX15 (Homo sapiens); test: Inhibition of recombinant human 15-LOX-1 expressed in Escherichia coli BL21(DE3) at 15 uM preincubated with UV light at 365 nm followed by measuring UV absorbance of 13(S)-HpODE at 234 nm over 16 mins; conditions: TDE = time-dependent effect
How it was run: (§1)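 Light-sensitivity test: h-15-LOX-1 preincubated with inhibitor for 2, 5 and 10 min under daylight, 365 nm UV irradiation or darkness, in triplicate. Linoleic acid conversion to 13(S)-HpODE then followed at 234 nm over 16 min, relative to a no-inhibitor positive control. Buffer 25 mM HEPES pH 7.4. Experiments repeated at least twice.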

[9] = biological target: T2, Polyunsaturated fatty acid lipoxygenase ALOX15 (Homo sapiens); test: Uncompetitive inhibition of recombinant human 15-LOX-1 expressed in Escherichia coli BL21(DE3) assessed as enzyme apparent Vmax at 8 uM using linoleic acid as substrate preincubated for 10 mins followed by substrate addition by Lineweaver-Burk plot analysis (reference value: 106.10 +/- 40.95 abs/hr)
[10] = biological target: T2, Polyunsaturated fatty acid lipoxygenase ALOX15 (Homo sapiens); test: Inhibition of recombinant human 15-LOX-1 expressed in Escherichia coli BL21(DE3) at 15 uM preincubated with UV light at 254 nm for 2 to 10 mins followed by measuring UV absorbance of 13(S)-HpODE at 234 nm over 16 mins
How it was run: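 254 nm UV irradiation used as a control during preincubation of h-15-LOX-1 with inhibitor. Activity was then read as 13(S)-HpODE absorbance at 234 nm over 16 min, against a no-inhibitor control. Assay buffer 25 mM HEPES pH 7.4.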

[11] = biological target: T2, Polyunsaturated fatty acid lipoxygenase ALOX15 (Homo sapiens); test: Inhibition of recombinant human 15-LOX-1 expressed in Escherichia coli BL21(DE3) assessed as residual activity at 15 uM preincubated in darkness followed by measuring UV absorbance of 13(S)-HpODE at 234 nm over 16 mins; how it was run: as §1
[12] = biological target: T2, Polyunsaturated fatty acid lipoxygenase ALOX15 (Homo sapiens); test: Inhibition of recombinant human 15-LOX-1 expressed in Escherichia coli BL21(DE3) at 15 uM preincubated in light followed by measuring UV absorbance of 13(S)-HpODE at 234 nm over 16 mins; conditions: TDE = time-dependent effect; how it was run: as §1
[13] = compound: Nc1[nH]c(C(=O)c2ccccc2)c(-c2ccc(Cl)cc2Cl)c1C(=O)c1ccc(Cl)c(Cl)c1; test: Uncompetitive inhibition of recombinant human 15-LOX-1 expressed in Escherichia coli BL21(DE3) assessed as apparent Km for substrate at 6 uM using linoleic acid as substrate preincubated for 10 mins followed by substrate addition by Lineweaver-Burk plot analysis (reference value: 32.67 +/- 12.23 uM)
[14] = compound: Nc1[nH]c(C(=O)c2ccccc2)c(-c2ccc(Cl)cc2Cl)c1C(=O)c1ccc(Cl)c(Cl)c1; test: Uncompetitive inhibition of recombinant human 15-LOX-1 expressed in Escherichia coli BL21(DE3) assessed as apparent Km for substrate at 8 uM using linoleic acid as substrate preincubated for 10 mins followed by substrate addition by Lineweaver-Burk plot analysis (reference value: 32.67 +/- 12.23 uM)

Molecule | IC50 [1] | Activity (HCC-1.2 [2]) | CC50 (HCC-1.2 [2]) | further results
Nc1[nH]c(C(=O)c2ccccc2)c(-c2cccc3ccccc23)c1C(=O)c1ccc(Cl)c(Cl)c1 | > 100 µM |  |  | 
Nc1[nH]c(C(=O)c2ccccc2)c(-c2cccnc2)c1C(=O)c1cccc(Cl)c1 | > 100 µM |  |  | 
Nc1[nH]c(C(=O)c2ccccc2)c(-c2ccc(Cl)cc2)c1C(=O)c1cccc(Cl)c1 | > 100 µM |  |  | 
Nc1[nH]c(C(=O)c2ccccc2)c(-c2ccncc2)c1C(=O)c1cccc(Cl)c1 | > 100 µM |  |  | 
Nc1[nH]c(C(=O)c2ccccc2)c(-c2ccc3c(c2)OCO3)c1C(=O)c1cccc(Cl)c1 | > 100 µM |  |  | 
Nc1[nH]c(C(=O)c2ccccc2)c(-c2ccc3ccccc3c2)c1C(=O)c1ccc(Cl)c(Cl)c1 |  | Dose-dependent effect | 2.64 µM | 
Nc1[nH]c(C(=O)c2ccccc2)c(-c2cccc(Cl)c2)c1C(=O)c1cccc(Cl)c1 | > 100 µM |  |  | 
Nc1[nH]c(C(=O)c2ccccc2)c(-c2ccc(Cl)cc2Cl)c1C(=O)c1ccc(Cl)cc1 | > 100 µM | Dose-dependent effect | 1.05 µM | 
Nc1[nH]c(C(=O)c2ccccc2)c(-c2ccc(-c3ccccc3)cc2)c1C(=O)c1cccc(Cl)c1 | > 100 µM |  |  | 
NC(=O)c1c(N)[nH]c(C(=O)c2ccccc2)c1-c1ccc(Cl)cc1Cl | > 100 µM |  |  | Activity [3]: 109%
Nc1[nH]c(C(=O)c2ccccc2)c(-c2ccc(F)cc2F)c1C(=O)c1cccc(Cl)c1 |  | Dose-dependent effect | 0.99 µM | Activity (HCC-1.2 [4]): inactive; Activity (HCC-1.2 [5]): inactive
Cc1cccc(C(=O)c2c(N)[nH]c(C(=O)c3ccccc3)c2-c2ccc(Cl)cc2Cl)c1 | > 100 µM | Dose-dependent effect | 1.04 µM | Activity (HCC-1.2 [6]): Active
CCOC(=O)c1ccc[nH]1 | > 100 µM |  |  | 
Nc1[nH]c(C(=O)c2ccccc2)c(-c2ccc(Cl)cc2Cl)c1C(=O)c1cccs1 | > 100 µM |  |  | 
Nc1[nH]c(C(=O)c2ccccc2)c(-c2c(F)cccc2F)c1C(=O)c1ccc(Cl)c(Cl)c1 | > 100 µM |  |  | Activity [3]: 100%
Nc1[nH]c(C(=O)c2ccccc2)c(-c2ccc(Cl)cc2Cl)c1C(=O)c1cccc(F)c1 | > 100 µM |  |  | 
Nc1[nH]c(C(=O)c2ccccc2)c(-c2ccccc2Cl)c1C(=O)c1cccc(Cl)c1 | > 100 µM |  |  | 
Nc1[nH]c(C(=O)c2ccccc2)c(-c2ccc(Cl)cc2Cl)c1C(=O)c1ccc(Cl)c(Cl)c1 | 12.8 µM | Dose-dependent effect | 0.55 µM | Vmax(app) [7]: 68.2 abs/hr; inhibition [8]: Tde; Activity [3]: 40.8%; Vmax(app) [9]: 47.2 abs/hr; inhibition [10]: inactive; Activity [11]: 80%; inhibition [12]: Tde
Nc1[nH]c(C(=O)c2ccccc2)c(-c2ccc(Cl)cc2Cl)c1C(=O)c1ccccc1 | > 100 µM |  |  | Activity [3]: 73.1%
CCOC(=O)c1ccc(N)[nH]1 | > 100 µM |  |  | 
Nc1[nH]c(C(=O)c2ccccc2)c(-c2ccc(O)cc2O)c1C(=O)c1cccc(Cl)c1 | 8.3 µM | Dose-dependent effect | 2.75 µM | 
Nc1[nH]c(C(=O)c2ccccc2)c(-c2ccc(Cl)cc2Cl)c1C(=O)c1cccc(Br)c1 | 6.3 µM | Dose-dependent effect | 1.64 µM | 
Polyunsaturated fatty acid lipoxygenase ALOX15 (Homo sapiens), P16050 (protein) MGLYRIRVSTGASLYAGSNNQVQLWLVGQHGEAALGKRLWPARGKETELKVEVPEYLGPLLFVKLRKRHLLKDDAWFCNWISVQGPGAGDEVRFPCYRWVEGNGVLSLPEGTGRTVGEDPQGLFQKHREEELEERRKLYRWGNWKDGLILNMAGAKLYDLPVDERFLEDKRVDFEVSLAKGLADLAIKDSLNVLTCWKDLDDFNRIFWCGQSKLAERVRDSWKEDALFGYQFLNGANPVVLRRSAHLPARLVFPPGMEELQAQLEKELEGGTLFEADFSLLDGIKANVILCSQQHLAAPLVMLKLQPDGKLLPMVIQLQLPRTGSPPPPLFLPTDPPMAWLLAKCWVRSSDFQLHELQSHLLRGHLMAEVIVVATMRCLPSIHPIFKLIIPHLRYTLEINVRARTGLVSDMGIFDQIMSTGGGGHVQLLKQAGAFLTYSSFCPPDDLADRGLLGVKSSFYAQDALRLWEIIYRYVEGIVSLHYKTDVAVKDDPELQTWCREITEIGLQGAQDRGFPVSLQARDQVCHFVTMCIFTCTGQHASVHLGQLDWYSWVPNAPCTMRLPPPTTKDATLETVMATLPNFHQASLQMSITWQLGRRQPVMVAVGQHEEEYFSGPEPKAVLKKFREELAALDKEIEIRNAKLDMPYEYLRPSVVENSVAI |  |  |  | Km [13]: 24 µM; Km [14]: 20 µM
